Data: ChEMBL document CHEMBL5674869, “The Histone Methyltransferase Inhibitor A-366 Uncovers a Role for G9a/GLP in the Epigenetics of Leukemia” (PLoS One, 2015)
The source made the active and inactive calls. The rule behind the calls is not given here.

Tests used:
NCI-H522 = assay: Antiproliferative against human NCI-H522 cells after 5 days by Cell-Titer Glo assay; format: functional, cell-based; conditions: NCI-H522, 120 h
Method in brief: (§1)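 ATCC tumor lines were grown in their recommended media with 10% FBS and STR-authenticated. Cells were exposed to compound for the stated number of days. Viable cells were read by CellTiter-Glo endpoint. Inhibition was the ratio of treated to untreated wells, with cell-free wells set as 100% inhibition. The EC50 was taken from the dose response.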

NCI-H2009 = assay: Antiproliferative against human NCI-H2009 cells after 5 days by Cell-Titer Glo assay; format: functional, cell-based; conditions: NCI-H2009, 120 h; method in brief: as §1
[1] = molecular target: T1, Histone-lysine N-methyltransferase EHMT2 (Homo sapiens) (UniProt Q96KQ7); assay: Inhibition of G9a in human MCF7 cells assessed as decrease in […] levels at 0.3 to 3 uM after 72 hrs by Western blot analysis; format: cell-based; conditions: dose 0.3-3 µM
T1 sequence (whole entry): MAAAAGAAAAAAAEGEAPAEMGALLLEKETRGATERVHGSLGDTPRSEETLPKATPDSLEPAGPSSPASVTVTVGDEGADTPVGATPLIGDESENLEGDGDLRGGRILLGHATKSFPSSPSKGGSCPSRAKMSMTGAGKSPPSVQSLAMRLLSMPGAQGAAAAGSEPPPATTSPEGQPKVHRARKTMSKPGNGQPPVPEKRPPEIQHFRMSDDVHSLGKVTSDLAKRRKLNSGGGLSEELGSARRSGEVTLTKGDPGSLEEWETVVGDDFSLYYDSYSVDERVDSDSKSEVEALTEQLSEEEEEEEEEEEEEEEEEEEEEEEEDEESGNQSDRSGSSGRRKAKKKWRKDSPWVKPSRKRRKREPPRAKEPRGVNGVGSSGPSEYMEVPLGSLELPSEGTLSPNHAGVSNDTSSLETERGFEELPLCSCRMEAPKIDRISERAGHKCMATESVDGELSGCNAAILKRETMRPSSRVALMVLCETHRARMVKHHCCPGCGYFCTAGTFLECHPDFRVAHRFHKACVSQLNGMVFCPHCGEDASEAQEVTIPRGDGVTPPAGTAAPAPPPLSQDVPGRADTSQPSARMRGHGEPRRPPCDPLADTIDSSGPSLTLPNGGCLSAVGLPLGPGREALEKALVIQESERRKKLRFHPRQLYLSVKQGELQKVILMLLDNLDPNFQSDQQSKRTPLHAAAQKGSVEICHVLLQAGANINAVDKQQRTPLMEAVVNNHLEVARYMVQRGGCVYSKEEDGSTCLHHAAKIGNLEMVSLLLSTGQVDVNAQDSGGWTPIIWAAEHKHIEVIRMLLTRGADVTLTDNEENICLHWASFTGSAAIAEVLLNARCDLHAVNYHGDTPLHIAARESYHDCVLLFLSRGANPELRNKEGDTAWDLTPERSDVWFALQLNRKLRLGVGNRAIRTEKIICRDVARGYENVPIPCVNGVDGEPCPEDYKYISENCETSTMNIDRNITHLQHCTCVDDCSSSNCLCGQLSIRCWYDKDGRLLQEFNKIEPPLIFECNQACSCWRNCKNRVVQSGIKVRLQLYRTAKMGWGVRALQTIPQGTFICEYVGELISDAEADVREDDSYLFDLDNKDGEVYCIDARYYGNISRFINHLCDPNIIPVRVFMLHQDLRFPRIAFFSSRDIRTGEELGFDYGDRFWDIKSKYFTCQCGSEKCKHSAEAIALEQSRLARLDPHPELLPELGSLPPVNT

KMS-12-BM = assay: Antiproliferative against human KMS-12-BM cells after 5 days by Cell-Titer Glo assay; format: functional, cell-based; conditions: 120 h; method in brief: as §1
Calu-1 = assay: Antiproliferative against human Calu-1 cells after 5 days by Cell-Titer Glo assay; format: functional, cell-based; conditions: Calu-1, 120 h; method in brief: as §1
CWR22R = assay: Antiproliferative against human 22RV1 cells after 5 days by Cell-Titer Glo assay; format: functional, cell-based; conditions: 22Rv1, 120 h; method in brief: as §1
LNCaP = assay: Antiproliferative against human LNCaP cells after 5 days by Cell-Titer Glo assay; format: functional, cell-based; conditions: 120 h; method in brief: as §1
NCI-H358 = assay: Antiproliferative against human NCI-H358 cells after 5 days by Cell-Titer Glo assay; format: functional, cell-based; conditions: NCI-H358, 120 h; method in brief: as §1
HL-60 = assay: Antiproliferative against human HL-60 cells after 5 days by Cell-Titer Glo assay; format: functional, cell-based; conditions: HL-60, 120 h; method in brief: as §1
SK-N-MC = assay: Antiproliferative against human SK-N-MC cells after 7 days by Cell-Titer Glo assay; format: functional, cell-based; conditions: 168 h; method in brief: as §1
[2] = Antiproliferative against human TC71 cells after 7 days by Cell-Titer Glo assay; format: functional, cell-based; conditions: TC-71, 168 h; method in brief: as §1
PA-1 = assay: Antiproliferative against human PA-1 cells after 7 days by Cell-Titer Glo assay; format: functional, cell-based; conditions: PA-1, 168 h; method in brief: as §1
NCI-H441 = assay: Antiproliferative against human NCI-H441 cells after 5 days by Cell-Titer Glo assay; format: functional, cell-based; conditions: NCI-H441, 120 h; method in brief: as §1
RPMI-8226 = assay: Antiproliferative against human RPMI-8226 cells after 5 days by Cell-Titer Glo assay; format: functional, cell-based; conditions: RPMI-8226, 120 h; method in brief: as §1
HT-1080 = assay: Antiproliferative against human HT-1080 cells after 5 days by Cell-Titer Glo assay; format: functional, cell-based; conditions: HT-1080, 120 h; method in brief: as §1
IMR-32 = assay: Antiproliferative against human IMR-32 cells after 7 days by Cell-Titer Glo assay; format: functional, cell-based; conditions: IMR-32, 168 h; method in brief: as §1
RS4-11 = assay: Antiproliferative against human RS4-11 cells after 5 days by Cell-Titer Glo assay; format: functional, cell-based; conditions: RS4-11, 120 h; method in brief: as §1
L-363 = assay: Antiproliferative against human L-363 cells after 5 days by Cell-Titer Glo assay; format: functional, cell-based; conditions: L-363, 120 h; method in brief: as §1
LN-229 = assay: Antiproliferative against human LN-229 cells after 5 days by Cell-Titer Glo assay; format: functional, cell-based; conditions: LN-229, 120 h; method in brief: as §1
MV4-11 = assay: Antiproliferative against human MV4-11 cells after 5 days by Cell-Titer Glo assay; format: functional, cell-based; conditions: MV4-11, 120 h; method in brief: as §1
NCI-H929 = assay: Antiproliferative against human NCI-H929 cells after 5 days by Cell-Titer Glo assay; format: functional, cell-based; conditions: NCI-H929, 120 h; method in brief: as §1
G-401 = assay: Antiproliferative against human G-401 cells after 7 days by Cell-Titer Glo assay; format: functional, cell-based; conditions: G-401, 168 h; method in brief: as §1
[3] = Antiproliferative against human tsA201 cells after 7 days by Cell-Titer Glo assay; format: functional, cell-based; conditions: tsA201, 168 h; method in brief: as §1
[4] = molecular target: T1, Histone-lysine N-methyltransferase EHMT2 (Homo sapiens); assay: Inhibition of G9a in human MDA-MB-231 cells assessed as slight decrease in […] levels at 0.3 to 3 uM after 72 hrs by Western blot analysis; format: cell-based; conditions: dose 0.3-3 µM
ZR-75-30 = assay: Antiproliferative against human ZR-75-30 cells after 7 days by Cell-Titer Glo assay; format: functional, cell-based; conditions: ZR-75-30, 168 h; method in brief: as §1
OPM-2 = assay: Antiproliferative against human OPM-2 cells after 5 days by Cell-Titer Glo assay; format: functional, cell-based; conditions: OPM-2, 120 h; method in brief: as §1
NCI-H661 = assay: Antiproliferative against human NCI-H661 cells after 5 days by Cell-Titer Glo assay; format: functional, cell-based; conditions: NCI-H661, 120 h; method in brief: as §1

Compound | EC50 (NCI-H522) [µM] | EC50 (NCI-H2009) [µM] | inhibition [1] | EC50 (KMS-12-BM) [µM] | EC50 (Calu-1) [µM] | EC50 (CWR22R) [µM] | EC50 (LNCaP) [µM] | EC50 (NCI-H358) [µM] | EC50 (HL-60) [µM] | EC50 (SK-N-MC) [µM] | EC50 [2] [µM] | EC50 (PA-1) [µM] | EC50 (NCI-H441) [µM] | EC50 (RPMI-8226) [µM] | EC50 (HT-1080) [µM] | EC50 (IMR-32) [µM] | EC50 (RS4-11) [µM] | EC50 (L-363) [µM] | EC50 (LN-229) [µM] | EC50 (MV4-11) [µM] | other results
COc1cc2c(NC3CCN(C(C)C)CC3)nc(C3CCCCC3)nc2cc1OCCCN1CCCC1 | 1.5 | 3.9 | Active | 4.4 | 1.3 | 0.2 | 0.3 | 4.3 | 6.5 | 0.2 | 0.6 | 0.2 | 8.7 | 5.1 | 0.5 | > 10 | 3.1 | 3.9 | 0.5 | 1.7 | EC50 (NCI-H929): 4.6 µM; EC50 (G-401): 0.4 µM; EC50 [3]: > 10 µM; inhibition [4]: Active; EC50 (ZR-75-30): 1.2 µM; EC50 (OPM-2): 5.6 µM; EC50 (NCI-H661): 4.9 µM
COc1cc2c(cc1OCCCN1CCCC1)N=C(N)C21CCC1 | > 10 | > 10 | Active | > 10 | > 10 | > 10 | > 10 | > 10 | > 10 | > 10 | > 10 | > 10 | > 10 | > 10 | > 10 | > 10 | > 10 | > 10 | > 10 | > 10 | EC50 (NCI-H929): > 10 µM; EC50 (G-401): > 10 µM; EC50 [3]: > 10 µM; inhibition [4]: Active; EC50 (ZR-75-30): > 10 µM; EC50 (OPM-2): > 10 µM; EC50 (NCI-H661): > 10 µM
